In ChEMBL document CHEMBL1124559, “Synthesis and antiviral activity of the enantiomeric forms of carba-5-iodo-2'-deoxyuridine and carba-(E)-5-(2-bromovinyl)-2'-deoxyuridine” (1989):
In brackets after ≈: the same amount, converted by molar mass.

Assays:
Type in all cases: functional
Oryctolagus cuniculus [1] = species: Oryctolagus cuniculus; assay: Antiviral activity against KOS strain of herpes simplex virus-1 in primary rabbit kidney cell cultures
In short: (§1)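 Confluent cell monolayers in microtiter trays infected with 100 CCID50 of virus (1 CCID50 = dose infecting 50% of cultures); after 1 h adsorption, residual virus removed and cultures incubated with varying compound concentrations. Cytopathogenicity scored once complete in untreated infected controls; value is concentration reducing virus-induced cytopathogenicity by 50%, averaged over three to four separate experiments.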

Oryctolagus cuniculus [2] = species: Oryctolagus cuniculus; assay: Antiviral activity against McIntyre strain of herpes simplex virus-1 in primary rabbit kidney cell cultures; in short: as §1
Oryctolagus cuniculus [3] = species: Oryctolagus cuniculus; assay: Antiviral activity against Vaccinia virus in primary rabbit kidney cell cultures; in short: as §1
Oryctolagus cuniculus [4] = species: Oryctolagus cuniculus; assay: Antiviral activity against G strain of herpes simplex virus-2 in primary rabbit kidney cell cultures; in short: as §1
Oryctolagus cuniculus [5] = species: Oryctolagus cuniculus; assay: Antiviral activity against F strain of herpes simplex virus-1 in primary rabbit kidney cell cultures; in short: as §1
Oryctolagus cuniculus [6] = species: Oryctolagus cuniculus; assay: Antiviral activity against Lyons strain of herpes simplex virus-2 in primary rabbit kidney cell cultures; in short: as §1
Oryctolagus cuniculus [7] = species: Oryctolagus cuniculus; assay: Antiviral activity against 196 strain of herpes simplex virus-2 in primary rabbit kidney cell cultures; in short: as §1
Oryctolagus cuniculus [8] = species: Oryctolagus cuniculus; assay: Minimum cytotoxic concentration required to cause a microscopically detectable alteration of rabbit kidney cell morphology
In short: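 Cell cultures exposed to varying compound concentrations; value is concentration required to cause microscopically detectable alteration of cell morphology.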

Oryctolagus cuniculus [9] = species: Oryctolagus cuniculus; assay: Antiviral activity against B2006 strain of thymidine kinase deficient (TK-) herpes simplex virus-1 in primary rabbit kidney cell cultures; in short: as §1
Oryctolagus cuniculus [10] = species: Oryctolagus cuniculus; assay: Antiviral activity against Vesicular stomatitis virus in primary rabbit kidney cell cultures; in short: as §1
Oryctolagus cuniculus [11] = species: Oryctolagus cuniculus; assay: Antiviral activity against VMW 1837 strain of thymidine kinase deficient (TK-) herpes simplex virus-1 in primary rabbit kidney cell cultures; in short: as §1
[12] = Oryctolagus cuniculus, read-out: MIC

Structure (SMILES)	MIC (Oryctolagus cuniculus [1]) [µg/mL]	MIC (Oryctolagus cuniculus [2]) [µg/mL]	MIC (Oryctolagus cuniculus [3]) [µg/mL]	MIC (Oryctolagus cuniculus [4]) [µg/mL]	MIC (Oryctolagus cuniculus [5]) [µg/mL]	MIC (Oryctolagus cuniculus [1]; [12]) [µg/mL]	MIC (Oryctolagus cuniculus [6]) [µg/mL]	MIC (Oryctolagus cuniculus [2]; [12]) [µg/mL]	MIC (Oryctolagus cuniculus [7]) [µg/mL]	MCC (Oryctolagus cuniculus [8]) [µg/mL]	MIC (Oryctolagus cuniculus [9]) [µg/mL]	MIC (Oryctolagus cuniculus [3]; [12]) [µg/mL]	MIC (Oryctolagus cuniculus [10]) [µg/mL]	MIC (Oryctolagus cuniculus [11]) [µg/mL]	MIC (Oryctolagus cuniculus [4]; [12]) [µg/mL]	MIC (Oryctolagus cuniculus [5]; [12]) [µg/mL]
O=c1[nH]c(=O)n([C@@H]2C[C@H](CO)[C@@H](O)C2)cc1I (racemic)	0.1 (≈ 0.284 µM)	0.1 (≈ 0.284 µM)	150 (≈ 426 µM)	20 (≈ 56.8 µM)	0.1 (≈ 0.284 µM)	–	–	–	–	–	–	–	–	–	–	–
O=c1[nH]c(=O)n([C@H]2C[C@H](O)[C@@H](CO)O2)cc1I [IDOXURIDINE]	–	–	–	–	–	0.1 (≈ 0.282 µM)	1 (≈ 2.82 µM)	0.1 (≈ 0.282 µM)	2 (≈ 5.65 µM)	> 400	> 400	0.2 (≈ 0.565 µM)	> 400	> 400	0.4 (≈ 1.13 µM)	0.07 (≈ 0.198 µM)
O=c1[nH]c(=O)n([C@H]2C[C@H](O)[C@@H](CO)O2)cc1/C=C/Br [BRIVUDINE]	–	–	–	–	–	0.01 (≈ 0.03 µM)	7 (≈ 21 µM)	0.025 (≈ 0.075 µM)	70 (≈ 210 µM)	> 400	150 (≈ 450 µM)	15 (≈ 45 µM)	> 400	> 400	2 (≈ 6 µM)	0.02 (≈ 0.06 µM)
O=c1[nH]c(=O)n([C@@H]2C[C@H](CO)[C@@H](O)C2)cc1I (stereo in doubt; (+))	0.07 (≈ 0.199 µM)	0.2 (≈ 0.568 µM)	40 (≈ 114 µM)	10 (≈ 28.4 µM)	0.07 (≈ 0.199 µM)	–	> 400	–	> 400	> 400	> 400	–	> 400	> 400	–	–
O=c1[nH]c(=O)n([C@@H]2C[C@H](CO)[C@@H](O)C2)cc1I (stereo in doubt; (-))	1 (≈ 2.84 µM)	20 (≈ 56.8 µM)	>400	70 (≈ 199 µM)	7 (≈ 19.9 µM)	–	–	–	–	–	–	–	–	–	–	–
